Bioassay records from PubChem BioAssay.
This is a sample that favours compounds with a hit; in the whole collection about 0.6% have one here.
PolyA inhibitor: yeast polyadenylation inhibition. activity score, % at 12 µM. AID 1875. hit rate 0.02% among 300,000. S. cerevisiae SKY197-pL101 polyadenylation reporter, beta-gal luminescence; efflux-impaired pdr1/pdr3 knockout yeast; score 100 = 6 SD above DMSO;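 active = lowest replicate activity score at least 50, where 100 means six control SD above control mean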;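 also: yeast exposed to compound for 9 h at 30 °C; higher score means more reporter readthrough which indicates perturbed polyadenylation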
GSK3beta inhib: blocks human GSK3beta kinase activity | P49841 | GST-GSK3beta kinase, ADP-Glo luminescence, 60 min; stronger effect = lower value | activity score (negative = inhibition), % at 10 µM | hit rate 0.038% among 300,000 | AID 2097;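 active = more than half of replicate wells score below -50%, meaning over 50% inhibition versus plate controls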;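 also: 0% = median DMSO wells and -100% = median GW8510 positive control wells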
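test system = GST-tagged human GSK3beta kinase, cell-free | reagent = 25 µM ATP with peptide substrate | dosing = one dose of 10 µM per compound | schedule = 60 min reaction, RT | detection = luminescent ADP-Glo measurement of ADP formed | control set = DMSO neutral wells and GW8510 at 20 µM as positive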
Efflux pump mplx: blocks antifungal efflux pumps in multiplex yeast assay; S. cerevisiae Candida pump triplex, Nile Red efflux; inhibition, % at 10 µM; hit rate 0.44% among 330,000;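 active = plate passing quality check with inhibition over a set limit, or well fluorescence over plate mean plus 4 SD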;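 also: Nile Red retained in pooled yeast measured as flow cytometry median fluorescence; 0% = buffer negative control and 100% = Enniatin B positive control; higher means more Nile Red kept so more efflux inhibition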
GSK3 alpha inh: inhibitors of human GSK-3 alpha kinase; ADP-Glo luminescence, 60 min; inhibition, % at 10 µM; hit rate 0.1% among 320,000; AID 2650;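 active = more than half of replicates show inhibition above 20%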;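 also: GST-tagged GSK-3 alpha with peptide substrate and 25 µM ATP; 0% = DMSO neutral wells and 100% = GW8510 positive control wells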
Target sequence (P49840 whole entry, looked up): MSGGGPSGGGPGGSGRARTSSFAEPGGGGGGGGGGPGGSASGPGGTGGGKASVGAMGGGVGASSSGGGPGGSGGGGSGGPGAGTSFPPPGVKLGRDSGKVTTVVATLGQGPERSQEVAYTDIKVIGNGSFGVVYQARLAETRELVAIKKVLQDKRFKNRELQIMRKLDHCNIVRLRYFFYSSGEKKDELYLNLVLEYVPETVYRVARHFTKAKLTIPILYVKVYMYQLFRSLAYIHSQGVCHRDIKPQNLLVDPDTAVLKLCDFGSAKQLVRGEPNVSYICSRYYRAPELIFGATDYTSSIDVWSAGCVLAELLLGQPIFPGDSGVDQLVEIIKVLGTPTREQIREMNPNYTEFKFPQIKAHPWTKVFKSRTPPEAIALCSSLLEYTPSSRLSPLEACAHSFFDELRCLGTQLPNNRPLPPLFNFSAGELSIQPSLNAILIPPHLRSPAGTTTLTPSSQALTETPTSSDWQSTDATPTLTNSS
STK33 inh: human STK33 kinase inhibition; hit rate 0.073% among 320,000; purified STK33, MBP phosphorylation, ADP-Glo luminescence; inhibition, % at 10 µM; Q9BYT3; AID 2661;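 active = inhibition at or above 25%, using the most active replicate where run in duplicate; inactive = inhibition below 25%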
Yeast cmpd fluor: compound fluorescence in yeast efflux pump counter-screen. shares compounds with Efflux pump mplx. S. cerevisiae AD/pABC3, flow cytometry. fluorescence ratio to DMSO, % at 10 µM. hit rate 4% among 1,700. AID 588517;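 active = fluorescence ratio to DMSO above its plate's cutoff, the plate mean ratio plus 5 SD, cut at about 210% in these data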;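 also: unstained yeast with no Nile Red so the signal is compound autofluorescence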
CaMdr1 efflux inh: blocks the Candida albicans Mdr1 efflux pump in yeast; S. cerevisiae AD/CaMDR1, Nile Red efflux, flow cytometry; hit rate 1% among 1,700; inhibition, % at 10 µM; shares compounds with Efflux pump mplx; in the data active = inhibition above about 26%;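 also: 0% = DMSO vehicle and 100% = reference inhibitor; higher means more Nile Red retained so more efflux inhibition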
Cdr2 pump inh: blocks the Candida albicans Cdr2 efflux pump in yeast | hit rate 4% among 1,700 | AID 588520 | shares compounds with Efflux pump mplx | Nile Red retention ratio vs DMSO, % at 10 µM | S. cerevisiae AD/CaCDR2, Nile Red retention, flow cytometry; in the data active = Nile Red retention ratio vs DMSO above about 190%;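 also: higher ratio means more blocking of Cdr2 efflux of the dye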
Cdr1 pump inh: Candida Cdr1 efflux pump inhibition. shares compounds with Efflux pump mplx. S. cerevisiae AD/CaCDR1, Nile Red efflux, flow cytometry. inhibition, % at 10 µM. hit rate 1% among 1,700. AID 588522;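 active = inhibition above the screen-wide mean plus twice its standard deviation, cut at about 32% in these data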
* hit, by the source's call; · = no result given.

SMILES | PolyA inhibitor | GSK3beta inhib | Efflux pump mplx | GSK3 alpha inh | STK33 inh | Yeast cmpd fluor | CaMdr1 efflux inh | Cdr2 pump inh | Cdr1 pump inh
CC1(C)CC2(CC(c3ccccc3F)c3cc(Cl)c(O)cc3O2)NC(=S)N1 (stereo not drawn) | -1 | 1 | 0 | 0 | 1 | · | · | · | ·
COC(=O)c1cnc(SC)nc1C | -1 | 1 | 0 | 2 | -1 | · | · | · | ·
CC(C)(C)c1ccc(-n2ncc3c2CCCC3NC(=O)c2csnn2)cc1 (stereo not drawn) | 1 | -8 | 0 | 0 | 0 | · | · | · | ·
CC1(C)C2CCC1(CS(=O)(=O)N1CCOCC1)C(=O)C2 (stereo not drawn) | 10 | 0 | 1.4* | -2 | -1 | 103 | 0 | 112 | 0
COC(=O)c1ccccc1NC(=S)NC(=O)c1ccccc1 | -8 | 1 | 0 | -1 | 1 | · | · | · | ·
COCc1nc2oc3ccc(F)cc3c(=O)c2cc1C(=O)OC | 12 | 1 | 0 | 1 | -1 | · | · | · | ·
Cc1ccsc1C1Nc2ccccc2C(=O)N1O (stereo not drawn) | 10 | -2 | 0 | 1 | 3 | · | · | · | ·
Cc1ccsc1C1CC(=O)Nc2ccccc2S1 (stereo not drawn) | 0 | -3 | 0 | 1 | 0 | 94 | 0 | 102 | 0
O=C(CSc1nnc(Cc2cccs2)n1-c1ccccc1)Nc1ccc2c(c1)OCCO2 | 12 | -3 | 0 | 0 | 0 | 126 | 2 | 112 | 1
CCCOC(=O)c1cccc(NC(=O)COc2ccc([N+](=O)[O-])cc2)c1 | 6 | -1 | 2.1* | 1 | 4 | 102 | 0 | 104 | 0
Cc1ccc(S(=O)(=O)N2CCN(C(=O)C3CCN(C(=O)c4ccccc4C)CC3)CC2)cc1C | -1 | 2 | 0 | 0 | 0 | · | · | · | ·
Cc1ccc(Cn2nnc3c(=O)[nH]c(C4CCN(S(=O)(=O)c5ccc(S(=O)(=O)NC6CC6)cc5)CC4)nc32)cc1 | 4 | 1 | 0 | -1 | 1 | · | · | · | ·
O=C(NC(=S)Nc1ccc2nc[nH]c2c1)c1ccccc1 | -3 | 0 | 0 | -1 | 0 | 105 | 0 | 101 | 0
Cc1ccc(N(C(=O)Cn2nnc(-c3ccccc3)n2)C(C(=O)NC2CCCCC2)c2ccccn2)cc1C (stereo not drawn) | -2 | 3 | 0 | 2 | -1 | · | · | · | ·
CC(=O)NS(=O)(=O)c1ccc(NC(=O)c2ccc3c(c2)C(=O)N(CCC(C)C)C3=O)cc1 | 0 | -4 | 0 | -1 | 0 | · | · | · | ·
O=C(Cc1cccc(C(F)(F)F)c1)Nc1ccccc1N1CCCC1 | -20 | -6 | 0 | -4 | 1 | · | · | · | ·
O=C(Nc1cccc(NC(=S)NC(=O)c2cccs2)c1)c1ccccc1 | 3 | 1 | 8.0* | 3 | 0 | 91 | 0 | 100 | 0
O=C(CCc1nnc2ccc(NCc3ccc(Cl)cc3)nn12)NC1CCCCC1 | 20 | -2 | -1 | -2 | -1 | · | · | · | ·
O=C(CC(=O)NC1CCCCC1)N/N=C/c1ccccc1[N+](=O)[O-] | -5 | 2 | 0 | -1 | 1 | · | · | · | ·
COc1ccc(F)cc1C(=O)C1CCCN(Cc2c(C)n(C)n(-c3ccccc3)c2=O)C1 (stereo not drawn) | 7 | 2 | 0 | 0 | 0 | · | · | · | ·
Cc1c(NC(=O)Cn2ccc([N+](=O)[O-])n2)c(=O)n(-c2ccccc2)n1C | -2 | 0 | 0.5* | -4 | -2 | 105 | 0 | 101 | 0
CCOC(=O)c1ccccc1NS(=O)(=O)c1ccccc1F | 20 | 2 | 5.9* | 0 | 0 | 100 | 0 | 89 | 0
CCCOc1ccc(-c2nc(N3CCN(C)CC3)c3ccccc3n2)cc1 | -15 | 0 | 1.0* | -1 | 1 | 102 | 0 | 97 | 0
COc1cc(NS(=O)(=O)c2cn(C)cn2)cc(OC)c1 | -4 | -1 | 0 | 1 | -1 | · | · | · | ·
COc1ccc2c(c1)[C@H]1[C@H](CO2)[C@H](c2ccccc2)[C@]2(C)C(=O)Nc3cc(C)ccc3C(=O)N12 | · | · | 0 | -3 | -1 | · | · | · | ·
CCOC(=O)c1c(NC(=O)Cn2nc(C(=O)O)c3ccccc3c2=O)sc2c1CCC(C)C2 (stereo not drawn) | -1 | 0 | 0.5* | -1 | 0 | 107 | 0 | 95 | 0
